From ChEMBL document CHEMBL4261504, “Identification of steroid-like natural products as antiplasmodial agents by 2D and 3D similarity-based virtual screening” (Medchemcomm, 2017)

How the values were obtained:
[1] = test system: Plasmodium falciparum; test: Antimalarial activity against Plasmodium falciparum NF54 infected in human erythrocytes assessed as reduction in [3H]hypoxanthine incorporation preincubated for 48 hrs followed by [3H]hypoxanthine addition measured after 24 hrs by liquid scintillation counting; assay type: functional, organism-based
How it was run: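 Chloroquine-sensitive P. falciparum NF54 was tested in a modified [3H]hypoxanthine incorporation assay. Test compounds were run up to 20 μM, and fusidic acid was tested above that. Chloroquine, artesunate and fusidic acid served as positive controls. Compound purity was ≥95%. IC50 is the mean of at least 2 independent experiments.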

[2] = test system: CHO; test: Cytotoxicity against CHO cells by MTT assay; assay type: cell-based; conditions: Cricetulus griseus
How it was run: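 Mammalian Chinese hamster ovary (CHO) cell line, with emetine as the positive control. Test samples were of ≥95% purity. Cytotoxicity is reported as IC50.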

[3] = Selectivity index, ratio of IC50 for CHO cells to IC50 for Plasmodium falciparum NF54 infected in human erythrocytes; assay type: toxicity, cell-based; conditions: Chinese hamster, read-out: Ratio IC50
How it was run: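 SI was calculated as the IC50 against Chinese hamster ovary (CHO) cells divided by the IC50 against P. falciparum NF54. The NF54 value came from the [3H]hypoxanthine incorporation assay. Emetine was the positive control for CHO cytotoxicity.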

Row | Structure (SMILES) | IC50 [1] [µM] | IC50 [2] [µM] | selectivity ratio [3]
1 | CC(=O)[C@@]12O[C@@H]1C[C@H]1[C@H]3CC=C4[C@@H](CC[C@@H](O)C4(C)C)[C@]3(C)C(=O)C[C@@]12C | > 20 |  | 
2 | COC(=O)CC[C@@H](C)[C@H]1CC[C@@H]2[C@H]3[C@H](OC(C)=O)C[C@H]4C[C@H](OC(C)=O)CC[C@]4(C)[C@H]3C[C@H](OC(C)=O)[C@@]21C | 3.45 | 141 | 40.9
3 | CC(=O)O[C@H]1CC[C@@]2(C)C(=CC[C@@H]3[C@H]4CCC[C@@]4(C)CC[C@H]32)C1 | > 20 |  | 
4 | CC(=O)O[C@H]1CC[C@]2(C)[C@H]3CC[C@@]4(C)[C@H](CC[C@@H]4[C@H](C)CCCC(C)C)[C@@H]3C[C@@H](O)[C@]2(O)C1 | > 20 |  | 
5 | CC(=O)O[C@H]1CC[C@@H]2[C@H]3CC[C@@]4(O)[C@H](CCC[C@@H]4O)[C@H]3CC[C@]12C | > 20 |  | 
6 | CC(C)CCC[C@@H](C)[C@H]1CC[C@@H]2[C@@H]3C[C@H](O)[C@]4(O)C(=O)CCC[C@]4(C)[C@H]3CC[C@@]21C | > 20 |  | 
7 | CC[C@H]1CC[C@@]2(C)[C@H]3C[C@H]4O[C@@]45[C@@H](CC[C@@H](O)C5(C)C)[C@@H]3C(=O)C[C@@]12C | > 20 |  | 
8 | CC(=O)O[C@H]1C[C@@H](O)[C@]2(O)CC[C@@H]3[C@H]4CC[C@H]([C@H](C)CCCC(C)C)[C@@]4(C)CC[C@@H]3[C@@]2(C)C1 | 13.1 |  | 
9 | CC(=O)OC[C@@]12C(=O)C[C@@]3(C)[C@H](C(C)=O)CC[C@@]3(C)[C@@H]1C[C@H]1O[C@@]13[C@H]2CC[C@@H](OC(C)=O)C3(C)C | > 20 |  | 
10 | COc1ccc2c(c1)CC[C@@H]1[C@@H]2CC[C@]2(C)C3(CC[C@@]12C=O)SCCS3 | > 20 |  | 
11 | CC(=O)O[C@H]1C[C@@H]2[C@H]3CC[C@H]([C@H](C)CCCC(C)C)[C@@]3(C)CC[C@@H]2[C@@]2(C)CCC[C@@H](O)[C@]12O | > 20 |  | 
12 | CC(=O)O[C@@H]1CC[C@]2(C)[C@H]3CC[C@@]4(C)[C@@H]([C@@H](C)CCCC(C)C)CC[C@H]4[C@@H]3CC[C@@]2(O)[C@@H]1O | > 20 |  | 
13 | CC(=O)O[C@H]1C(=O)C[C@@H]2C(=CC[C@H]3[C@@]2(C)C(=O)C[C@]2(C)C(C(C)=O)=CC[C@@]32C)C1(C)C | 19.8 |  | 
14 | C[C@@H]1CC[C@@]2(OC1)O[C@H]1C[C@H]3[C@@H]4CC[C@H]5C[C@@H](O)CC[C@]5(C)C4=CC(=O)[C@]3(C)[C@H]1[C@@H]2C | > 20 |  | 
15 | CC(=O)O[C@H]1CC[C@@H]2[C@@H]3C[C@H](OC(C)=O)[C@@]45O[C@@H]4CCC[C@]5(C)[C@H]3CC[C@]12C | > 20 |  | 
16 | CC(=O)O[C@@H]1C[C@@]2(C)[C@@H]3CC=C4[C@@H](CC(=O)C4(C)C)[C@]3(C)C(=O)C[C@]2(C)[C@H]1C(C)=O | > 20 |  | 
17 | CC(=O)O[C@H]1CC[C@@H]2[C@H]3C[C@@H](O)[C@@]4(O)CCCC[C@H]4[C@@H]3CC[C@]12C | > 20 |  | 
18 | COc1ccc2c(c1)CC[C@@H]1[C@H]3[C@H](OCc4ccccc4)CC4(OCCO4)[C@H]3CC[C@@H]21 | 7 |  | 
19 | COc1ccc2c(c1)CC[C@H]1[C@@H]2CC[C@@]2(C)[C@]13C=C[C@@]2(C(C)=O)[C@@H](S(=O)(=O)c1ccccc1)C3 | > 20 |  | 
20 | CC(=O)OC(C)(C)/C=C/C(=O)[C@](C)(O)[C@H]1[C@@H](O)C[C@@]2(C)[C@@H]3CC=C4[C@@H](CC[C@H](O)C4(C)C)[C@]3(CO)C(=O)C[C@]12C | 1.76 | 8.51 | 4.83
21 | CC1(C)CCC[C@H]2[C@]3(C)CC[C@]4(C)CCC[C@H]4[C@H]3C[C@@H](O)[C@@]21O | 15.8 |  | 
22 | CC(=O)O[C@@H]1C[C@H]2[C@@](C)(C(=O)C[C@]3(C)[C@@H](C(C)=O)CC[C@@]23C)[C@@H]2CCC(=O)C(C)(C)[C@@]12O | > 20 |  | 
23 | CC(=O)OC(C)(C)/C=C/C(=O)[C@](C)(O)[C@H]1[C@H](O)C[C@@]2(C)[C@@H]3CC=C4[C@@H](C[C@H](O)C(=O)C4(C)C)[C@]3(C)C(=O)C[C@]12C | 1.39 | 1.99 | 1.43
24 | C[C@H]1[C@H](OC(=O)CCC(=O)O)O[C@@H]2O[C@@]3(C)CC[C@H]4[C@H](C)CC[C@@H]1[C@@]24OO3 [ARTESUNATE] | 0.004 |  | 
25 | C[C@H](CCC(=O)O)[C@H]1CC[C@H]2[C@@H]3[C@H](O)C[C@@H]4C[C@H](O)CC[C@]4(C)[C@H]3C[C@H](O)[C@]12C [CHOLIC ACID] | > 20 |  | 
26 | CC(=O)OC(C)(C)/C=C/C(=O)[C@](C)(O)[C@H]1[C@H](O)C[C@@]2(C)[C@@H]3CC=C4[C@@H](C[C@H](O)C(=O)C4(C)C)[C@]3(CO)C(=O)C[C@]12C [CUCURBITACIN A] | 2.92 | 55.2 | 18.9
27 | C[C@@H]1CC[C@@]2(OC1)O[C@H]1C[C@H]3[C@@H]4CC=C5C[C@@H](O)CC[C@]5(C)[C@H]4CC[C@]3(C)[C@H]1[C@@H]2C [DISOGENIN] | > 20 |  | 
28 | CC(=O)O[C@H]1C[C@@]2(C)[C@@H](C[C@@H](O)[C@H]3[C@@]4(C)CC[C@@H](O)[C@@H](C)[C@@H]4CC[C@@]32C)/C1=C(\CCC=C(C)C)C(=O)O [FUSIDIC ACID] |  | 194 | 
